Format in all cases: functional
The test system of one test is Mus musculus. The test can be described thus: Analgesic activity in mouse assessed as increase in paw withdrawal latency at 50 mg/kg after 120 mins by hot plate test (reference value: 6.07 +/- 0.057 secs). (Hot-plate and tail-flick tests time the reaction to a heat stimulus.)
For test [1], the system named is Rattus norvegicus. The test can be described thus: Antiinflammatory activity in rat assessed as inhibition of carrageenan-induced paw oedema at 50 mg/kg after 180 mins relative to untreated control. Conditions: 3 h. In outline: (§1)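 Carrageenan-induced hind-paw oedema (Winter method). The text names both rats and mice. Test agents dosed at 100 mg/kg body weight, reference at 50 mg/kg body weight. Paw thickness measured in mm at 60 and 180 min after carrageenan injection. Percent oedema inhibition calculated against the saline control group. Six animals per group, mean ± SD. One-way ANOVA with Newman-Keuls test.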
(Carrageenan injected into the paw causes an acute inflammation.)

In test [2] the test system is Rattus norvegicus. The test can be described thus: Antiinflammatory activity in rat assessed as inhibition of carrageenan-induced paw oedema at 50 mg/kg after 60 mins relative to untreated control. The note with it: 1 h. The essentials:
as §1

`CC(C)=CCN1CC[C@]2(C)c3cc(O)ccc3C[C@H]1[C@H]2C` [(+)-PENTAZOCINE]: in the test with Mus musculus, the Time came to 14.1 s.

Turning to `O=C(O)Cc1ccccc1Nc1c(Cl)cccc1Cl` [DICLOFENAC], the inhibition in vivo (commonly how much of the control response was suppressed) at 50 mg/kg in the test on Rattus norvegicus [1] is 45.8%; in the test with Rattus norvegicus [2], 44.5%.

Source of the values: ChEMBL document CHEMBL2331523, “Regioselective synthesis of isoxazole-mercaptobenzimidazole hybrids and their in vivo analgesic and anti-inflammatory activity studies” (2013).
